Screens as filed in PubChem.
The entries come from a sample that favours hits as a whole.
bCat KO growth – beta-catenin-lacking colon tumor cell growth suppression | HCT116 beta-catenin knockout viability, CellTiter-Glo, 60 h; hits give low values | viability, % at 10 µM | 140,000 compounds, 1.5% hits | AID 818;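 active = viability at or under a set limit, the compound median less 4 SD, cut at about 6% in these data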;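 also: 0% = Hyamine 1622 control at 20 µM and 100% = untreated cell control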
PTEN del growth – growth suppressors of cells with PTEN tumor suppressor deletion | AID 827 | HCT116 PTEN-null viability, CellTiter-Glo, 60 h; hits give low values | viability, % at 10 µM | 140,000 compounds, 1.2% hits;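 active = viability at or below a set limit, 4 SD under the median of all tested compounds, cut at about 3.7% in these data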;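 also: PTEN knockout HCT116 line with beta catenin targeted HCT116 as companion control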
Fibroblast inh – blocks proliferation of human lung fibroblasts. LL 47 human lung fibroblast viability, ATP luminescence; hits give low values. viability, % at 10 µM. 85,000 compounds, 1.1% hits. AID 719;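 active = viability at or below 50% in the single dose screen; inactive = viability above 50%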;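 also: compound exposure lasted 72 h before the ATP readout; 100% = median luminescence of untreated cell-only wells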
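Benchmarks: Cell-only wells, no compound | Test system: LL 47 human lung fibroblasts, passage 12 or lower | Input: 1,150 cells/well | Measured by: CellTiter-Glo luminescence measuring cellular ATP | Medium: IMEM, 15% FBS supplement | Schedule: Overnight attachment after seeding, then 72 h compound exposure at 37 °C | Doses: Compound addition at 0.1% DMSO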
H69AR inhibit – growth inhibitors of human H69AR lung tumor cells; H69AR lung tumor viability, ATP luminescence, 72 h; hits give low values; viability, % at 10 µM; 85,000 compounds, 6% hits;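 active = viability at or below 40%; inactive = viability above 40%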;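 also: multidrug resistant small cell line overexpressing MRP-1 efflux transporter; 100% = mean luminescence of untreated control wells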
HUVEC inhibit – inhibitors of human endothelial cell proliferation; HUVEC proliferation, CellTiter-Glo luminescence, 72 h; hits give low values; viability, % at 10 µM (by protocol); 86,000 compounds, 1.1% hits; AID 648;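 active = viability at or below 30%; inactive = viability above 30%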;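 also: 100% = median luminescence of DMSO-only cell control wells on each plate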
Starred values were filed as active, the others as inactive; / = not tested or not shown.

SMILES	bCat KO growth	PTEN del growth	Fibroblast inh	H69AR inhibit	HUVEC inhibit
CC(C)NC(=O)/C(=C/c1cn(-c2ccccc2)nc1-c1cccc([N+](=O)[O-])c1)NC(=O)c1ccccc1	85	84	/	/	/
Clc1cccc(Cl)c1CO/N=C/c1c(-c2ccccc2)nc2n1CCS2	43	35	/	/	/
FC(F)(F)c1ccc(N2CCN(c3ncnc4c3nnn4Cc3ccccc3)CC2)nc1	85	96	95	40*	57
Cc1[nH]ccc(=O)c1OC1OC(CO)C(O)C(O)C1O (stereo not drawn)	92	95	/	/	/
COc1cc(C)c(CNc2ccc(OC)c(OC)c2)cc1C	65	83	/	36*	86
O=C(Nc1ccc2oc(-c3ccccc3F)nc2c1)c1ncn[nH]1	101	85	/	/	/
COc1ccc(NC(=O)CSc2nc3ccccc3c(=O)n2CCCN2CCCCC2)c(OC)c1	2.6*	3.1*	83	66	78
O=c1[nH]c2ccccc2n1CCCSc1cnc2ccccc2n1	79	68	95	38*	79
COC(=O)C1=C(C)NC(C)=C(C(=O)OC)C1c1ccc2ccccc2n1	95	90	101	100	92
CC(=O)Oc1cc2oc(=O)cc(C)c2cc1OC(C)=O	59	74	84	36*	78
COc1ccc(Cn2c(SCc3ccccc3C)nc3cc(OC)c(OC)cc3c2=N)cc1	1.6*	1.1*	/	/	/
CCOC(=O)CCS(=O)(=O)c1nc(-c2ccccc2)cc(C(F)(F)F)n1	90	96	3.0*	0.8*	28*
COc1ccc(-c2csc3ncnc(NCCN4CCOCC4)c23)cc1	57	39	64	21*	47
CCc1ccc(C(=O)Cn2ncc(Cl)c(Cl)c2=O)cc1	4.8*	3.0*	29*	6.1*	6.8*
CC1=CC(=NOC(=O)c2cccc([N+](=O)[O-])c2)C=C(C)C1=O	9	27	91	74	96
CC(C)CCNC(=O)CO/N=C/c1ccccc1OC(F)F	95	96	/	/	/
Cc1ccccc1NC1=C/C(=N\S(=O)(=O)c2cccs2)c2ccccc2C1=O	1.5*	1.9*	/	/	/
Cc1ccc(C)c(C(=O)Cn2ncc(Cl)c(Cl)c2=O)c1	1.8*	1.3*	2.1*	0.4*	2.2*
COc1ccc(C(NC(=O)c2ccccc2F)NC(=O)c2ccccc2F)cc1	88	93	/	/	/
Cc1ccc(S(=O)(=O)/N=C(\Nc2cc(C)on2)c2ccc(Cl)cc2)cc1	101	98	/	/	/
COc1ccccc1CNC(=O)c1ccc(OC(F)F)c(OC)c1	86	92	/	/	/
CN(C)S(=O)(=O)c1ccc(C(=O)Nc2nnc(-c3ccc4c(c3)CCCC4)o2)cc1	15	15	71	28*	40
CN(C)C/C(Cl)=C(\Cl)c1ccccc1	93	94	99	12*	97
O=C(Nc1ccc2oc(-c3cccc(F)c3)nc2c1)c1ccccc1F	7	2.4*	103	49	64
Cc1ccc(C(=O)C(OC(=O)CN2C(=O)c3ccccc3C2=O)c2ccccc2)cc1C (stereo not drawn)	97	103	/	/	/
SMILES	bCat KO growth	PTEN del growth	Fibroblast inh	H69AR inhibit	HUVEC inhibit
CN(CC(=O)OCC(=O)c1c(N)n(C)c(=O)n(C)c1=O)S(=O)(=O)c1ccc(Cl)cc1	88	92	/	/	/
COc1ccc(N2CCN(CC(O)c3c[nH]c4ccc(OC)cc34)CC2C)cc1 (stereo not drawn)	58	59	77	35*	94
CC1=CC(C)(C)N(S(=O)(=O)c2ccc(F)cc2)c2ccccc21	18	21	51	19*	62
O=[N+]([O-])c1ccc(Sc2ccccc2)nc1	102	100	/	/	/
C=CCc1ccc(OCC(O)COc2ccc(CC=C)cc2OC)c(OC)c1	68	64	100	35*	85
Cc1cc(N)n2ncc(-c3ccc(F)cc3)c2n1	80	93	81	69	79
O=C(Oc1ccc(F)cc1C(=O)/C=C/c1cccs1)c1cccc([N+](=O)[O-])c1	60	50	64	3.0*	60
N/C(=N\c1nc2ccccc2o1)NC(=O)c1ccccc1F	101	92	104	75	92
O=C(/C=C/c1ccc(Br)cc1)NC1CCCCCC1	100	99	/	/	/
O=S(=O)(CCN1CCN(C(c2ccccc2)c2ccccc2)CC1)C(F)(F)F	9	25	73	4.4*	79
COC(=O)c1ccc(NC(=O)CN(C2CCCCC2)S(C)(=O)=O)cc1	77	63	88	38*	90
CC(=O)n1nc(-c2ccc(Cl)cc2)nc1NCc1ccco1	62	71	74	33*	57
Cc1cc(C)cc(C(=O)NN2CCOCC2)c1	104	99	/	/	/
N#C/C(C(=O)NCc1ccccc1)=C1/SC(Cc2ccc(Cl)cc2)C(=O)N1c1ccccc1 (stereo not drawn)	85	94	/	/	/
CCOC(=O)c1c(NC(=O)c2ccc(N3C(=O)[C@@H]4[C@H](C3=O)[C@H]3C=C[C@@H]4C3)cc2)sc2c1CCCC2	90	89	/	/	/
C(=C\c1ccccc1)/CSc1nnc(-c2cnccn2)n1Cc1ccco1	61	67	87	29*	62
C=CCSc1nnc2nc3[nH]c4c(C)cccc4c3nn12	84	76	/	/	/
Cc1ccc(-c2[nH]nc(N)c2N=Nc2cccc(Cl)c2C)cc1	12	8	/	/	/
C=C(C)COc1ccc(-c2n[nH]c(C)c2-c2ccc(Br)cc2)c(O)c1	21	30	32*	6.6*	3.8*
CCOc1cccc2cc(-c3cn4cc(C)ccc4n3)c(=O)oc12	1.1*	1.3*	24*	/	92
C=CCOC(=O)C1=C(C)NC(SCC(=O)N(CC)CC)=C(C#N)C1c1ccco1 (stereo not drawn)	89	73	95	35*	94
CCOC(=O)c1oc2ccc(CNC3CCCCC3)c(Cl)c2c1C	46	59	95	18*	29*
Brc1ccc2ncnc(NCc3ccco3)c2c1	59	58	95	55	70
CCCS(=O)(=O)Nc1cc(C(F)(F)F)ccc1OCCOC	102	101	95	81	81
N#CC1=C(N)Oc2n[nH]c(-c3cccs3)c2C1C1CCCCC1 (stereo not drawn)	92	89	100	38*	72
SMILES	bCat KO growth	PTEN del growth	Fibroblast inh	H69AR inhibit	HUVEC inhibit
Cc1ccc(SCCC(=O)Nc2ccc(Br)c(C)c2)cc1	77	74	/	/	/
CCC(C)c1ccc(-c2cc(C(=O)OCC(=O)Nc3cc(C)on3)c3ccccc3n2)cc1 (stereo not drawn)	67	80	81	9.5*	45
Cc1cc(C)c(C)c(OC(=O)c2sc(Cl)nc2C)c1	1.7*	2.3*	/	/	/
O=C1C2C3C=CC(C3)C2C(=O)N1c1cccc(-c2nc3ccccc3o2)c1 (stereo not drawn)	90	101	110	99	99
Cc1ccc(N=Nc2c(N)[nH]n3c(=O)cc(C)nc23)cc1	44	57	/	/	/
Oc1ccc(C=Nc2ccc(N3CCOCC3)cc2)c(O)c1	91	107	105	69	70
